# Assay results reported in ChEMBL document CHEMBL1135584, “2-Amino-6-arylthio-9-[2-(phosphonomethoxy)ethyl]purine bis(2,2,2-trifluoroethyl) esters as novel HBV-specific antiviral reagents” (J Med Chem, 2002).
# pIC50: −log10 of the molar value.
# Key:
# [1] = Cytotoxic concentration of compound required for 50% extinction of HuH-6 cells; type: functional; conditions: Homo sapiens
# Outline: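 HuH-6 cells (parent of HB611) seeded at 1 × 10⁵ cells/mL, cultured 3 days at 37 °C, 5% CO₂ in DMEM with 10% FBS plus compound; MTS added, further 2 h at 37 °C; viability by absorbance at 490 nm; CC50 determined.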
# Hepatitis B virus = assay: Concentration required to inhibit 50% of cytoplasmic HBV-DNA synthesis
# Human alphaherpesvirus 1 = assay: Anti-HSV-1 activity of the compound; type: functional, organism-based
Compound,CC50 [1],pIC50 (Hepatitis B virus),pIC50 (Human alphaherpesvirus 1)
COc1cccc(Sc2nc(N)nc3c2ncn3CCOCP(=O)(OCC(F)(F)F)OCC(F)(F)F)c1,> 1000 µM,7.40,–
Cc1cccc(Sc2nc(N)nc3c2ncn3CCOCP(=O)(OCC(F)(F)F)OCC(F)(F)F)c1,150 µM,7.05,–
CCCOc1ccc(Sc2nc(N)nc3c2ncn3CCOCP(=O)(OCC(F)(F)F)OCC(F)(F)F)cc1,250 µM,6.06,–
Cc1ccccc1Sc1nc(N)nc2c1ncn2CCOCP(=O)(OCC(F)(F)F)OCC(F)(F)F,340 µM,7.10,–
Nc1nc(Sc2ccc3ccccc3c2)c2ncn(CCOCP(=O)(OCC(F)(F)F)OCC(F)(F)F)c2n1,198 µM,7.05,–
Cc1ccc(Sc2nc(N)nc3c2ncn3CCOCP(=O)(OCC(F)(F)F)OCC(F)(F)F)cc1,110 µM,7.22,–
Nc1nc(Sc2ccccc2)c2ncn(CCOCP(=O)(OCC(F)(F)F)OCC(F)(F)F)c2n1,> 1000 µM,7.30,4.60
Nc1nc(Sc2ccc([N+](=O)[O-])cc2)c2ncn(CCOCP(=O)(OCC(F)(F)F)OCC(F)(F)F)c2n1,380 µM,6.28,–
CCc1ccc(Sc2nc(N)nc3c2ncn3CCOCP(=O)(OCC(F)(F)F)OCC(F)(F)F)cc1,170 µM,6.40,–
Nc1nc(Sc2ccc(OC(F)(F)F)cc2)c2ncn(CCOCP(=O)(OCC(F)(F)F)OCC(F)(F)F)c2n1,820 µM,7.22,–
CCOc1ccc(Sc2nc(N)nc3c2ncn3CCOCP(=O)(OCC(F)(F)F)OCC(F)(F)F)cc1,> 1000 µM,6.19,–
CCCCOc1ccc(Sc2nc(N)nc3c2ncn3CCOCP(=O)(OCC(F)(F)F)OCC(F)(F)F)cc1,260 µM,< 6.00,–
CC(C)c1ccc(Sc2nc(N)nc3c2ncn3CCOCP(=O)(OCC(F)(F)F)OCC(F)(F)F)cc1,170 µM,6.01,–
COc1ccc(Sc2nc(N)nc3c2ncn3CCOCP(=O)(O)OCC(F)(F)F)cc1,–,7.15,–
Nc1nc(Sc2ccc(Cl)cc2)c2ncn(CCOCP(=O)(OCC(F)(F)F)OCC(F)(F)F)c2n1,62 µM,6.92,–
CC(C)COc1ccc(Sc2nc(N)nc3c2ncn3CCOCP(=O)(OCC(F)(F)F)OCC(F)(F)F)cc1,100 µM,6.08,–
CC(C)Oc1ccc(Sc2nc(N)nc3c2ncn3CCOCP(=O)(OCC(F)(F)F)OCC(F)(F)F)cc1,350 µM,6.54,–
COc1ccccc1Sc1nc(N)nc2c1ncn2CCOCP(=O)(OCC(F)(F)F)OCC(F)(F)F,> 1000 µM,7.10,–
Nc1ncnc2c1ncn2CCOCP(=O)(O)O [ADEFOVIR],> 1000 µM,6.70,–
COc1ccc(Sc2nc(N)nc3c2ncn3CCOCP(=O)(OCC(F)(F)F)OCC(F)(F)F)cc1 [ALAMIFOVIR],> 1000 µM,7.52,–
Nc1ccn([C@@H]2CS[C@H](CO)O2)c(=O)n1 [LAMIVUDINE],> 1000 µM,5.66,–
